Experimental data published in ChEMBL document CHEMBL1153428, “Synthesis and structure-activity relationships of amide derivatives of (4,4-difluoro-1,2,3,4-tetrahydro-5H-1-benzazepin-5-ylidene)acetic acid as selective arginine vasopressin V2 receptor agonists” (Bioorg Med Chem, 2009).
pEC50, pIC50, pKi: −log10 of the molar value. Activity calls are given as the source filed them. The rule behind the calls is not given here.

Experiments:
Vasopressin V2 receptor [1] = molecular target: T1, Vasopressin V2 receptor (Homo sapiens, UniProt P30518); assay: Displacement of [3H]vasopressin from human V2 receptor expressed in CHO cells; assay type: cell-based
Homo sapiens = species: Homo sapiens; assay: Selectivity for human V1a receptor to human V2 receptor
Vasopressin V1a receptor = Vasopressin V1a receptor (Homo sapiens, UniProt P37288); assay: Displacement of [3H]vasopressin from human V1a receptor expressed in CHO cells; assay type: cell-based
Procedure, shortened: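 Membrane receptors from CHO cells expressing human V1a were used in a radioligand competition binding format. Ki values come from triplicate assays.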

Vasopressin V2 receptor [2] = molecular target: T1, Vasopressin V2 receptor; assay: Intrinsic activity at human V2 receptor expressed in CHO cells assessed as increase in cAMP level relative to arginine vasopressin; assay type: functional, cell-based
Procedure, shortened: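 CHO cells stably expressing human V2 receptors, grown in α-MEM with 10% FBS, serum-starved 24 h. Compound added in α-MEM with 1 mmol/L IBMX and 0.1% BSA, 10 min at 37 °C. Cells lysed in PBS with 0.2% Triton X-100; cAMP read by HTRF. Maximum response expressed as % of AVP maximum (100%); triplicate.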

Vasopressin V2 receptor [3] = molecular target: T1, Vasopressin V2 receptor; assay: Agonist activity at human V2 receptor expressed in CHO cells assessed as increase in cAMP level; assay type: functional, cell-based
Procedure, shortened: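 CHO cells stably expressing human V2 were grown in α-MEM with 10% FBS and 0.1% amethopterin at 37 °C, then serum-starved for 24 h. Compound was added in α-MEM with 1 mmol/L IBMX and 0.1% BSA for 10 min at 37 °C. Cells were lysed in PBS with 0.2% Triton X-100 and cAMP was read by HTRF. EC50 was derived by logistic regression; Emax was expressed as % of the AVP maximum. Assays were run in triplicate.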

Rattus norvegicus = assay: Antidiuretic effect in iv dosed water-loaded Wistar rat assessed as suppression of urinary excretion within 4 hrs; assay type: functional, organism-based; details: Urine
Cytochrome P450 3A4 = Cytochrome P450 3A4 (Homo sapiens, UniProt P08684); assay: Inhibition of CYP3A4 in human liver microsome assessed as 1'-hydroxymidazolam formation by competitive inhibition assay
Cytochrome P450 2C19 = Cytochrome P450 2C19 (Homo sapiens, UniProt P33261); assay: Inhibition of recombinant CYP2C19 by fluorescent P450 inhibition assay
Cytochrome P450 2C9 = Cytochrome P450 2C9 (Homo sapiens, UniProt P11712); assay: Inhibition of recombinant CYP2C9 by fluorescent P450 inhibition assay
Cytochrome P450 2D6 = Cytochrome P450 2D6 (Homo sapiens, UniProt P10635); assay: Inhibition of recombinant CYP2D6 by fluorescent P450 inhibition assay
Chain of Cytochrome P450 2D6 (P10635 whole entry): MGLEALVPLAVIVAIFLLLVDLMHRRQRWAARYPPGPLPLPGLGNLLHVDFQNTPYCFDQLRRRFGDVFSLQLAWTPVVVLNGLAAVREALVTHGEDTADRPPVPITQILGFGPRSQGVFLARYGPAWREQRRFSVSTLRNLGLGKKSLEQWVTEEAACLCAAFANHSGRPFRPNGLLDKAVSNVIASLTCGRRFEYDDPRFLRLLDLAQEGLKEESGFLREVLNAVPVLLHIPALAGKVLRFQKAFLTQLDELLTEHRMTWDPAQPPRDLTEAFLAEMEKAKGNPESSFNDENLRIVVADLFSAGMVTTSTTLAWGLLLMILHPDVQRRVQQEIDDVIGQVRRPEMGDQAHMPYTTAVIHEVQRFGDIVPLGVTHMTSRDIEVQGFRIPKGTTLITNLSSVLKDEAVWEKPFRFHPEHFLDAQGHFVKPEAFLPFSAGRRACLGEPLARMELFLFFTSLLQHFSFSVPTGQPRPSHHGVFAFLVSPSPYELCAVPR

Chain of Vasopressin V1a receptor (P37288 whole entry): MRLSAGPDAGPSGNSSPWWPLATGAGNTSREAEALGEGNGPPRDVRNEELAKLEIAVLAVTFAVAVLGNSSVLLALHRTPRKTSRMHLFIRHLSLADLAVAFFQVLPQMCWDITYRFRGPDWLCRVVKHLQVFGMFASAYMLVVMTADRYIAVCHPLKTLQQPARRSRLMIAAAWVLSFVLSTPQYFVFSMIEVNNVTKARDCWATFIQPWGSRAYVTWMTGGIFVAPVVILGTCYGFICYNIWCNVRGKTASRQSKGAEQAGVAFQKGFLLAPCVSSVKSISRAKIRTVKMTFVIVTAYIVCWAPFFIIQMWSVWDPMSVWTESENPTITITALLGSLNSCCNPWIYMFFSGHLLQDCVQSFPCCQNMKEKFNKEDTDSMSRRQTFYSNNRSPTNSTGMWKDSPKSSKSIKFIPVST
T1 sequence (P30518 whole entry): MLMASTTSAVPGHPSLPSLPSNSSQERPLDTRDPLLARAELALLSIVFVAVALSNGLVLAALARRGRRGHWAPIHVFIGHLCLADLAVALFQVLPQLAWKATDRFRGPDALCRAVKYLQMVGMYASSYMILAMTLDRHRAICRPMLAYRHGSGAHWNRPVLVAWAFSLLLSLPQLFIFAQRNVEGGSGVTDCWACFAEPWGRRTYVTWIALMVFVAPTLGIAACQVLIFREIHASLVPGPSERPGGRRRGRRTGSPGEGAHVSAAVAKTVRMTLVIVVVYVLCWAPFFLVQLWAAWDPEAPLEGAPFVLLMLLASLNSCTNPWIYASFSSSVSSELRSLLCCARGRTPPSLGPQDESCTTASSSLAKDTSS
Chain of Cytochrome P450 2C9 (P11712 whole entry): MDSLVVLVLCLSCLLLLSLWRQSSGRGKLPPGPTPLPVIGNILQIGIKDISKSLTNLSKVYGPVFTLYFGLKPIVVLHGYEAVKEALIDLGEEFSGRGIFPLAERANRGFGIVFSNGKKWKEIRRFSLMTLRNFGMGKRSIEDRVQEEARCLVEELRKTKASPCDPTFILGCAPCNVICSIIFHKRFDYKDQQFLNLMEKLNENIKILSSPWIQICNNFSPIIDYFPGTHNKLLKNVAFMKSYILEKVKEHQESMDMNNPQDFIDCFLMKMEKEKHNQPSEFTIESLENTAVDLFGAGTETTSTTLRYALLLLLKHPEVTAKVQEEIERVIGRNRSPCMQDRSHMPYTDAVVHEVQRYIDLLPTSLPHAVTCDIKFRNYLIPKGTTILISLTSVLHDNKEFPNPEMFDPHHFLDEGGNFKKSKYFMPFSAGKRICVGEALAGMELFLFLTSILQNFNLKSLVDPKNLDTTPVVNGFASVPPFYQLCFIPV
Chain of Cytochrome P450 2C19 (P33261 whole entry): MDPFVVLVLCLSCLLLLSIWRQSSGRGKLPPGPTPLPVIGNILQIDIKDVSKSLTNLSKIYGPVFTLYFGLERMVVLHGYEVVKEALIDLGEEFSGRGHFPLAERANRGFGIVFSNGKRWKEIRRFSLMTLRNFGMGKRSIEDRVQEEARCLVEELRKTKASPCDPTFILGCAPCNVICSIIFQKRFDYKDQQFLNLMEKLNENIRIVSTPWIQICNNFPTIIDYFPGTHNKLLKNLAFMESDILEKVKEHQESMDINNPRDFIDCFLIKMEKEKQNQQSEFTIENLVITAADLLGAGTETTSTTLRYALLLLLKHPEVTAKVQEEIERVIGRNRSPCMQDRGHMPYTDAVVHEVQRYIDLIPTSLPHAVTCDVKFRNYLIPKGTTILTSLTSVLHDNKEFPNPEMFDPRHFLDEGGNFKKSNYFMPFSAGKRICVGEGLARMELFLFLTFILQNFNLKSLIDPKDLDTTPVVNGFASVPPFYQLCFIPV
Chain of Cytochrome P450 3A4 (P08684 whole entry): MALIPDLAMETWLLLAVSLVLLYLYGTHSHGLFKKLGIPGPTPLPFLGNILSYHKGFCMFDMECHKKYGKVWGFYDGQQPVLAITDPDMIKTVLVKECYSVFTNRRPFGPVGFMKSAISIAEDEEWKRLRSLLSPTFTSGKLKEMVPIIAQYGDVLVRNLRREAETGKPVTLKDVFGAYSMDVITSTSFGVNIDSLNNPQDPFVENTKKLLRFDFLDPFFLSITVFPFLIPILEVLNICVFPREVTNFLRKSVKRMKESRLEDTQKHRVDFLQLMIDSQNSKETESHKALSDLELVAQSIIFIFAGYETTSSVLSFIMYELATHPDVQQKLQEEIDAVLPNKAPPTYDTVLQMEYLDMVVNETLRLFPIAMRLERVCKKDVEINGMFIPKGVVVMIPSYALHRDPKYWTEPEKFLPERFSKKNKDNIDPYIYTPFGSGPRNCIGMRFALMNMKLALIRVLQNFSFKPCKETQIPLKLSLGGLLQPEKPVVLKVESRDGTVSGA

SMILES | pKi (Vasopressin V2 receptor [1]) | Ratio Ki (Homo sapiens) | pKi (Vasopressin V1a receptor) | other results
Cc1ccn(-c2ccc(C(=O)N3CCC(F)(F)/C(=C\C(=O)NCC(=O)O)c4ccccc43)c(Cl)c2)n1 | 7.66 | 10 | 6.64 | –
Cc1ccn(-c2ccc(C(=O)N3CCC(F)(F)/C(=C\C(=O)NCc4cccc(N(C)C)n4)c4ccccc43)c(Cl)c2)n1 | 7.96 | 4.4 | 7.32 | –
Cc1ccn(-c2ccc(C(=O)N3CCC(F)(F)/C(=C\C(=O)NCc4cnccn4)c4ccccc43)c(Cl)c2)n1 | 7.85 | 4.1 | 7.24 | –
Cc1ccn(-c2ccc(C(=O)N3CCC(F)(F)/C(=C\C(=O)NCc4ccncn4)c4ccccc43)c(Cl)c2)n1 | 7.96 | 4 | 7.36 | –
Cc1ccn(-c2ccc(C(=O)N3CCC(F)(F)/C(=C\C(=O)NCc4cccnn4)c4ccccc43)c(Cl)c2)n1 | 8.47 | – | 7.37 | Emax (Vasopressin V2 receptor [2]): 86.4%; pEC50 (Vasopressin V2 receptor [3]): 7.80; Activity (Rattus norvegicus): Active
CCCNC(=O)/C=C1/c2ccccc2N(C(=O)c2ccc(-n3ccc(C)n3)cc2Cl)CCC1(F)F | 7.74 | 0.72 | 7.89 | –
Cc1cccc(CNC(=O)/C=C2/c3ccccc3N(C(=O)c3ccc(-n4ccc(C)n4)cc3Cl)CCC2(F)F)n1 | – | 5.4 | 7.52 | –
Cc1ccn(-c2ccc(C(=O)N3CCC(F)(F)/C(=C\C(=O)NCc4nc5ccccc5[nH]4)c4ccccc43)c(Cl)c2)n1 | 7.92 | 6 | 7.14 | –
Cc1ccn(-c2ccc(C(=O)N3CCC(F)(F)/C(=C\C(=O)NCc4ccco4)c4ccccc43)c(Cl)c2)n1 | 7.57 | 2.7 | 7.14 | –
Cc1ccn(-c2ccc(C(=O)N3CCC(F)(F)/C(=C\C(=O)NCc4nccs4)c4ccccc43)c(Cl)c2)n1 | 7.96 | 3.9 | 7.37 | –
Cc1ccn(-c2ccc(C(=O)N3CCC(F)(F)/C(=C\C(=O)NCc4ccccc4)c4ccccc43)c(Cl)c2)n1 | 7.72 | 2.3 | 7.37 | –
Cc1ccn(-c2ccc(C(=O)N3CCC(F)(F)/C(=C\C(=O)O)c4ccccc43)c(Cl)c2)n1 | 7.60 | 252 | 5.20 | pIC50 (Cytochrome P450 3A4): < 4.70; pIC50 (Cytochrome P450 2C19): < 4.70; Emax (Vasopressin V2 receptor [2]): 92.4%; pIC50 (Cytochrome P450 2C9): < 4.70; pIC50 (Cytochrome P450 2D6): 4.96; pEC50 (Vasopressin V2 receptor [3]): 8.38; Activity (Rattus norvegicus): inactive
Cc1ccn(-c2ccc(C(=O)N3CCC(F)(F)/C(=C\C(=O)NCc4ccccn4)c4ccccc43)c(Cl)c2)n1 | – | – | 7.59 | –
Cc1ccn(-c2ccc(C(=O)N3CCC(F)(F)/C(=C\C(=O)NCC(N)=O)c4ccccc43)c(Cl)c2)n1 | 7.96 | 3.6 | 7.40 | –
Cc1ccn(-c2ccc(C(=O)N3CCC(F)(F)/C(=C\C(=O)NCc4cccc(C#N)n4)c4ccccc43)c(Cl)c2)n1 | 8.13 | 3 | 7.66 | –
Cc1ccn(-c2ccc(C(=O)N3CCC(F)(F)/C(=C\C(=O)NCc4cccnc4)c4ccccc43)c(Cl)c2)n1 | 7.68 | 1.9 | 7.40 | –
Cc1ccn(-c2ccc(C(=O)N3CCC(F)(F)/C(=C\C(=O)NCc4cccc(N)n4)c4ccccc43)c(Cl)c2)n1 | 8.00 | 3.8 | 7.42 | –
Cc1ccn(-c2ccc(C(=O)N3CCC(F)(F)/C(=C\C(=O)NCc4nc5ccccc5s4)c4ccccc43)c(Cl)c2)n1 | 7.96 | 5 | 7.26 | –
Cc1ccn(-c2ccc(C(=O)N3CCC(F)(F)/C(=C\C(N)=O)c4ccccc43)c(Cl)c2)n1 | 7.48 | 5.8 | 6.72 | –
Cc1ccn(-c2ccc(C(=O)N3CCC(F)(F)/C(=C\C(=O)NCCN(C)C)c4ccccc43)c(Cl)c2)n1 | 7.28 | 1.1 | 7.23 | –
Cc1ccn(-c2ccc(C(=O)N3CCC(F)(F)/C(=C\C(=O)NCCO)c4ccccc43)c(Cl)c2)n1 | 8.01 | – | 7.55 | Emax (Vasopressin V2 receptor [2]): 93.9%; pEC50 (Vasopressin V2 receptor [3]): 8.20; Activity (Rattus norvegicus): Active
Cc1ccn(-c2ccc(C(=O)N3CCC(F)(F)/C(=C\C(=O)NCc4ccncc4)c4ccccc43)c(Cl)c2)n1 | 7.70 | 0.75 | 7.82 | –
COc1cccc(CNC(=O)/C=C2/c3ccccc3N(C(=O)c3ccc(-n4ccc(C)n4)cc3Cl)CCC2(F)F)n1 | 7.80 | 2.9 | 7.33 | –
